For 18 molecules, IC50 and inhibition results are on record in ChEMBL document CHEMBL1129328, “Structure-activity studies of 6-(tetrazolylalkyl)-substituted decahydroisoquinoline-3-carboxylic acid AMPA receptor antagonists. 1. Effects of stereochemistry, chain length, and chain substitution” (J Med Chem, 1996).

SMILES strings stand for the structures.

Experiment [1] concerns the target Glutamate receptor ionotropic, kainate. In words: Binding affinity at Ionotropic glutamate receptor kainate in rat cortical tissue by [3H]-kainic acid displacement. An outline of the steps:
(§1)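 Displacement of radioligand from rat cortical tissue membranes: [3H]CGS 19755 for NMDA sites, [3H]kainic acid for kainate sites. Each determination run in triplicate unless otherwise indicated.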

Experiment [2] has as its target Glutamate NMDA receptor. In words: Binding affinity at N-methyl-D-aspartate glutamate receptor in rat cortical tissue by [3H]-CGS- 19755 displacement. Put shortly:
as §1

Experiment [3] deals with T1, Glutamate receptor ionotropic, AMPA (Rattus norvegicus, UniProt P19490+P19491+P19492+P19493). In words: Binding affinity at Ionotropic glutamate receptor AMPA in rat cortical tissue by [3H]AMPA displacement.
The target in experiment [4] is Glutamate receptor ionotropic, kainate. In kind it is functional.
Experiment [5] has as its target T1, Glutamate receptor ionotropic, AMPA. In words: AMPA receptor antagonistic activity as inhibition of depolarizations induced by 40 uM AMPA in rat cortical slice preparation. In kind it is functional.
Experiment [6] addresses Glutamate NMDA receptor. Description: (§2) Compound was tested for NMDA receptor antagonistic activity by measuring its ability to inhibit depolarizations induced by 40 uM NMDA in rat cortical slice preparation. The experiment is classed as functional.
Experiment [7] addresses T1, Glutamate receptor ionotropic, AMPA. Description: Compound was tested for AMPA receptor antagonistic activity by measuring its ability to inhibit depolarizations induced by 40 uM AMPA in rat cortical slice preparation. The experiment is classed as functional. Put shortly:
(§3)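 Rat cortical slice (cortical wedge) preparation. Antagonism measured as inhibition of depolarizations evoked by 40 uM AMPA (a few cases 40 uM quisqualic acid instead) or 40 uM NMDA. Compounds were also applied alone to check for agonist activity.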

Experiment [8] has the same target. Description: Compound was tested for AMPA receptor antagonistic activity by measuring its ability to inhibit depolarizations induced by 40 uM quisqualic acid in rat cortical slice preparation. In kind it is functional. An outline of the steps: as §3
In experiment [9] the target is Glutamate NMDA receptor (Rattus norvegicus) (UniProt P35439+Q00959+Q00960+Q00961+Q62645+Q8VHN2+Q9R1M7). The description is as §2. In kind it is functional. Put shortly: as §3

For `O=C(O)[C@H]1C[C@H]2CC(CCc3nnn[nH]3)CC[C@H]2CN1` (stereo partly drawn), the IC50 in experiment [1] is > 100 µM; at Glutamate NMDA receptor [2], > 10 µM; in experiment [3], > 100 µM; in [4], > 100 µM; in experiment [5] it was > 100 µM; against Glutamate NMDA receptor [6], > 100 µM.

Regarding `O=C(O)[C@@H]1C[C@H]2C[C@@H](C(Cc3nnn[nH]3)c3ccccc3)CC[C@H]2CN1` (stereo partly drawn), the IC50 in experiment [1] is > 100 µM; in experiment [7], 9 µM; at Glutamate NMDA receptor [2] it was 15.1 µM; in [3] it was 9.8 µM; in experiment [4] it was 23.6 µM; against Glutamate NMDA receptor [6], 100 µM.

For the molecule `O=C(O)[C@@H]1C[C@H]2C[C@@H](Cc3nnn[nH]3)CC[C@H]2CN1`, the IC50 in experiment [1] was > 100 µM; in [8], > 100 µM; on Glutamate NMDA receptor [2], 0.94 µM; in experiment [3] it was 84.5 µM; in [4] it was > 100 µM; on Glutamate NMDA receptor [6], 1.4 µM.

On to `O=C(O)[C@@H]1C[C@H]2C[C@@H](OCc3nn[nH]n3)CC[C@H]2CN1`, for which the IC50 in [1] was 55 µM; at Glutamate NMDA receptor [2], 5.9 µM; in experiment [3] it was 24 µM; in experiment [4], > 100 µM; in [5], 29.5 µM; at Glutamate NMDA receptor [6], 28.3 µM.

With `O=C(O)[C@@H]1C[C@H]2C[C@@H](CCc3nn[nH]n3)CC[C@H]2CN1` [TEZAMPANEL ANHYDROUS], the IC50 worked out at 247 µM in [1], 31.7 µM in experiment [4], 6 µM in experiment [5] and 61.3 µM on Glutamate NMDA receptor [6].

With `CC(C[C@H]1CC[C@H]2CN[C@H](C(=O)O)C[C@H]2C1)c1nnn[nH]1` (stereo partly drawn), the IC50 in experiment [1] was 27.3 µM; on Glutamate NMDA receptor [2], > 100 µM; in [3] it was 4.21 µM.

With `O=C(O)[C@@H]1C[C@H]2C[C@H](CCc3nnn[nH]3)CC[C@H]2CN1`, the IC50 in [1] is 180 µM; at Glutamate NMDA receptor [2], 60.6 µM; in experiment [3] it was 59.6 µM; in experiment [4] it was > 100 µM; in [5] it was > 100 µM.

Turning to `CC(Cc1nnn[nH]1)[C@H]1CC[C@H]2CN[C@H](C(=O)O)C[C@H]2C1` (stereo partly drawn), the IC50 in [1] is 35 µM; in [7], 6 µM; on Glutamate NMDA receptor [2], 53.2 µM; in [3] it was 3 µM; in [4] it was 58 µM; at Glutamate NMDA receptor [6] it was > 100 µM.

In the case of `O=C(O)[C@@H]1C[C@H]2C[C@@H](NCc3nn[nH]n3)CC[C@H]2CN1`, the IC50 is > 100 µM in experiment [1]; 11.5 µM on Glutamate NMDA receptor [2]; > 100 µM in [3]; > 100 µM in [4]; 69.3 µM in experiment [5]; 33.4 µM on Glutamate NMDA receptor [6].

On to `O=C(O)[C@@H]1C[C@H]2C[C@H](OCc3nn[nH]n3)CC[C@H]2CN1`, for which the IC50 is > 100 µM in experiment [1]; 5.3 µM at Glutamate NMDA receptor [2]; > 100 µM in experiment [3]; > 100 µM in experiment [4]; > 100 µM in experiment [5]; 13.6 µM on Glutamate NMDA receptor [6].

For `O=C(O)C1Cc2cc(CCc3nnn[nH]3)ccc2CN1` (stereo not drawn), the IC50 in experiment [1] was > 10 µM; on Glutamate NMDA receptor [2] it was > 10 µM; in experiment [3], > 100 µM; in experiment [4] it was > 100 µM; in [5] it was > 100 µM; on Glutamate NMDA receptor [6], > 100 µM.

Regarding `O=C(O)[C@@H]1C[C@H]2C[C@@H](CCCc3nnn[nH]3)CC[C@H]2CN1`, the IC50 was 18.7 µM in [1]; 22 µM in experiment [8]; 27 µM at Glutamate NMDA receptor [2]; 16.8 µM in experiment [3]; > 100 µM in experiment [4]; > 100 µM against Glutamate NMDA receptor [6].

Take `O=C(O)[C@@H]1C[C@H]2C[C@@H](CCc3nnn[nH]3)CC[C@@H]2CN1`: the IC50 (in [1]; at Glutamate NMDA receptor [2]; in experiment [3]; in [4]; in experiment [5]; on Glutamate NMDA receptor [6]) was > 100 µM throughout.

Turning to `O=C(O)[C@@H]1C[C@H]2C[C@@H](CCCCc3nnn[nH]3)CC[C@H]2CN1`, the IC50 in experiment [1] is > 100 µM; on Glutamate NMDA receptor [2] it was > 100 µM; in experiment [3], 57 µM; in experiment [4], < 100 µM; in experiment [5], 27.6 µM; at Glutamate NMDA receptor [6] it was > 100 µM.

With `CN(Cc1nn[nH]n1)[C@H]1CC[C@H]2CN[C@H](C(=O)O)C[C@H]2C1`, the IC50 in [1] is > 100 µM; at Glutamate NMDA receptor [2] it was 65.8 µM; in experiment [3], > 100 µM; in experiment [4], > 100 µM; in experiment [5], > 100 µM; against Glutamate NMDA receptor [6] it was > 100 µM.

`O=C(O)[C@@H]1C[C@H]2C[C@@H](c3nnn[nH]3)CC[C@H]2CN1`: the IC50 in [1] is 31.8 µM; in [3], 12.8 µM; in experiment [4] it was > 100 µM; in experiment [5] it was 40.9 µM; on Glutamate NMDA receptor [6], 7.5 µM.

Regarding `O=CN(Cc1nn[nH]n1)[C@H]1CC[C@H]2CN[C@H](C(=O)O)C[C@H]2C1`, the IC50 in experiment [1] was > 100 µM; on Glutamate NMDA receptor [2], > 100 µM; in experiment [3] it was 23.1 µM.

With `O=C(O)[C@@H]1NCC[C@H]2CC(CCc3nnn[nH]3)CC[C@H]21` (stereo partly drawn), the IC50 is > 100 µM in experiment [1]; 12.8 µM on Glutamate NMDA receptor [2]; > 100 µM in experiment [3]; > 100 µM in [4]; > 100 µM in experiment [5]. Also, the inhibition in experiment [9] was 50%.

One may read the IC50 as the concentration that gives 50% inhibition. A low value points to greater potency. For orientation: inhibition means the share of the control response that was lost under treatment.
